Assays:
Heart [1] = assay: Drug uptake in overnight fasted Sprague-Dawley rat heart at 9 to 11 MBq, iv at 5 mins by microPET analysis; format: ADME, organism-based; conditions: in vivo
How it was run: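 Female rats fasted overnight, under isoflurane. 18F-labelled tracer (9–11 MBq) given into a tail vein. Dynamic PET acquisition over the upper thorax for 50 min, then a static whole-body scan 55–115 min post-injection. 2–5 rats per tracer.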

Muscle tissue [2] = assay: Biodistribution in overnight fasted Sprague-Dawley rat muscle pellet fraction at 0.7 to 1.4 MBq, iv preincubated with POCA for 2 hrs before compound administration measured at 120 mins post treatment by Folch-type extraction method; format: ADME, organism-based; conditions: in vivo
How it was run: (§1)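 Female Sprague-Dawley rats, fasted overnight, under isoflurane (3.5% induction, 1.5% maintenance). [18F] tracer in 0.5–1.0% BSA/saline was given by tail vein. POCA group: 30 mg/kg i.p. 120 min before tracer. About 0.5 g tissue was homogenized and sonicated in chloroform/methanol (2:1) at 0 °C, then 40% urea and 5% H2SO4 were added and spun 10 min at 1,800 g. Aqueous, organic and pellet fractions were counted as % of total.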

Muscle tissue [3] = assay: Biodistribution in overnight fasted Sprague-Dawley rat muscle organic fraction at 0.7 to 1.4 MBq, iv preincubated with POCA for 2 hrs before compound administration measured at 120 mins post treatment by Folch-type extraction method; format: ADME, organism-based; conditions: in vivo; how it was run: as §1
Heart [4] = assay: Biodistribution in overnight fasted Sprague-Dawley rat heart pellet fraction at 0.7 to 1.4 MBq, iv preincubated with POCA for 2 hrs before compound administration measured at 120 mins post treatment by Folch-type extraction method; format: ADME, organism-based; conditions: in vivo; how it was run: as §1
Heart [5] = assay: Biodistribution in overnight fasted Sprague-Dawley rat heart aqueous fraction at 0.7 to 1.4 MBq, iv preincubated with POCA for 2 hrs before compound administration measured at 120 mins post treatment by Folch-type extraction method; format: ADME, organism-based; conditions: in vivo; how it was run: as §1
Muscle tissue [6] = assay: Biodistribution in overnight fasted Sprague-Dawley rat muscle organic fraction at 0.7 to 1.4 MBq, iv at 120 mins by Folch-type extraction method; format: ADME, organism-based; conditions: in vivo, 2 h; how it was run: as §1
Muscle tissue [7] = assay: Biodistribution in overnight fasted Sprague-Dawley rat muscle aqueous fraction at 0.7 to 1.4 MBq, iv at 120 mins by Folch-type extraction method; format: ADME, organism-based; conditions: in vivo, 2 h; how it was run: as §1
Liver [8] = assay: Biodistribution in overnight fasted Sprague-Dawley rat liver aqueous fraction at 0.7 to 1.4 MBq, iv at 120 mins by Folch-type extraction method; format: ADME, organism-based; conditions: in vivo, 2 h; how it was run: as §1
Heart [9] = assay: Biodistribution in overnight fasted Sprague-Dawley rat heart organic fraction at 0.7 to 1.4 MBq, iv preincubated with POCA for 2 hrs before compound administration measured at 30 mins post treatment by Folch-type extraction method; format: ADME, organism-based; conditions: in vivo, 0.5 h; how it was run: as §1
Muscle tissue [10] = assay: Biodistribution in overnight fasted Sprague-Dawley rat muscle organic fraction at 0.7 to 1.4 MBq, iv at 30 mins by Folch-type extraction method; format: ADME, organism-based; conditions: in vivo, 0.5 h; how it was run: as §1
Muscle tissue [11] = assay: Biodistribution in overnight fasted Sprague-Dawley rat muscle pellet fraction at 0.7 to 1.4 MBq, iv at 30 mins by Folch-type extraction method; format: ADME, organism-based; conditions: in vivo, 0.5 h; how it was run: as §1
Muscle tissue [12] = assay: Biodistribution in overnight fasted Sprague-Dawley rat muscle aqueous fraction at 0.7 to 1.4 MBq, iv at 30 mins by Folch-type extraction method; format: ADME, organism-based; conditions: in vivo, 0.5 h; how it was run: as §1
Liver [13] = assay: Biodistribution in overnight fasted Sprague-Dawley rat liver pellet fraction at 0.7 to 1.4 MBq, iv at 30 mins by Folch-type extraction method; format: ADME, organism-based; conditions: in vivo, 0.5 h; how it was run: as §1
Heart [14] = assay: Biodistribution in overnight fasted Sprague-Dawley rat heart pellet fraction at 0.7 to 1.4 MBq, iv at 30 mins by Folch-type extraction method; format: ADME, organism-based; conditions: in vivo, 0.5 h; how it was run: as §1
Muscle tissue [15] = assay: Drug uptake in overnight fasted Sprague-Dawley rat muscle at 0.7 to 1.4 MBq, iv preincubated with POCA for 2 hrs before compound administration measured at 120 mins post treatment; format: ADME, organism-based; conditions: in vivo
How it was run: (§2)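 Female rats fasted overnight, under isoflurane (3.5% induction, 1.5% maintenance). 18F-labelled tracer formulated in 0.5–1.0% BSA/saline, injected via tail vein. Tissues harvested at 30 or 120 min, weighed, gamma-counted, decay-corrected. Uptake expressed as % dose kg/g, i.e. tissue CPM × body wt (kg) × 100 / (tissue wt (g) × dose CPM). POCA groups received 30 mg/kg i.p. 2 h before tracer. n = 5–6.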

Kidney = assay: Drug uptake in overnight fasted Sprague-Dawley rat kidney at 0.7 to 1.4 MBq, iv preincubated with POCA for 2 hrs before compound administration measured at 120 mins post treatment; format: ADME, organism-based; conditions: in vivo; how it was run: as §2
Lung [16] = assay: Drug uptake in overnight fasted Sprague-Dawley rat lung at 0.7 to 1.4 MBq, iv preincubated with POCA for 2 hrs before compound administration measured at 120 mins post treatment; format: ADME, organism-based; conditions: in vivo; how it was run: as §2
Blood [17] = assay: Drug uptake in overnight fasted Sprague-Dawley rat blood at 0.7 to 1.4 MBq, iv preincubated with POCA for 2 hrs before compound administration measured at 120 mins post treatment; format: ADME, organism-based; conditions: in vivo
How it was run: (§3)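 Overnight-fasted female Sprague-Dawley rats under isoflurane received the [18F] tracer in 0.5–1.0% BSA/saline by tail vein. POCA group: 30 mg/kg i.p. 2 h before tracer. Tissues were excised at 30 or 120 min, weighed and gamma-counted with decay correction. Uptake = % dose kg/g, i.e. CPM tissue × body wt (kg) × 100 / (tissue wt (g) × CPM dose). n = 5–6.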

Muscle tissue [18] = assay: Drug uptake in overnight fasted Sprague-Dawley rat muscle at 0.7 to 1.4 MBq, iv at 120 mins; format: ADME, organism-based; conditions: in vivo, 2 h; how it was run: as §2
Heart [19] = assay: Drug uptake in overnight fasted Sprague-Dawley rat heart at 0.7 to 1.4 MBq, iv at 120 mins; format: ADME, organism-based; conditions: in vivo, 2 h; how it was run: as §3
Lung [20] = assay: Drug uptake in overnight fasted Sprague-Dawley rat lung at 0.7 to 1.4 MBq, iv at 120 mins; format: ADME, organism-based; conditions: in vivo, 2 h; how it was run: as §2
Muscle tissue [21] = assay: Drug uptake in overnight fasted Sprague-Dawley rat muscle at 0.7 to 1.4 MBq, iv preincubated with POCA for 2 hrs before compound administration measured at 30 mins post treatment; format: ADME, organism-based; conditions: in vivo, 0.5 h; how it was run: as §2
Bone = assay: Drug uptake in overnight fasted Sprague-Dawley rat bone at 0.7 to 1.4 MBq, iv preincubated with POCA for 2 hrs before compound administration measured at 30 mins post treatment; format: ADME, organism-based, Bone element; conditions: in vivo, 0.5 h; how it was run: as §3
Liver [22] = assay: Drug uptake in overnight fasted Sprague-Dawley rat liver at 0.7 to 1.4 MBq, iv preincubated with POCA for 2 hrs before compound administration measured at 30 mins post treatment; format: ADME, organism-based; conditions: in vivo, 0.5 h; how it was run: as §2
Lung [23] = assay: Drug uptake in overnight fasted Sprague-Dawley rat lung at 0.7 to 1.4 MBq, iv preincubated with POCA for 2 hrs before compound administration measured at 30 mins post treatment; format: ADME, organism-based; conditions: in vivo, 0.5 h; how it was run: as §2
Blood [24] = assay: Drug uptake in overnight fasted Sprague-Dawley rat blood at 0.7 to 1.4 MBq, iv preincubated with POCA for 2 hrs before compound administration measured at 30 mins post treatment; format: ADME, organism-based; conditions: in vivo, 0.5 h; how it was run: as §3
Brain = assay: Drug uptake in overnight fasted Sprague-Dawley rat brain at 0.7 to 1.4 MBq, iv at 30 mins; format: ADME, organism-based; conditions: in vivo, 0.5 h; how it was run: as §3
Liver [25] = assay: Drug uptake in overnight fasted Sprague-Dawley rat liver at 0.7 to 1.4 MBq, iv at 30 mins; format: ADME, organism-based; conditions: in vivo, 0.5 h; how it was run: as §2
Lung [26] = assay: Drug uptake in overnight fasted Sprague-Dawley rat lung at 0.7 to 1.4 MBq, iv at 30 mins; format: ADME, organism-based; conditions: in vivo, 0.5 h; how it was run: as §2
Blood [27] = assay: Drug uptake in overnight fasted Sprague-Dawley rat blood at 0.7 to 1.4 MBq, iv at 30 mins; format: ADME, organism-based; conditions: in vivo, 0.5 h; how it was run: as §3

Row | Compound | Drug uptake (Heart [1]) | Drug uptake (Muscle tissue [2]) [%] | Drug uptake (Muscle tissue [3]) [%] | Drug uptake (Heart [4]) [%] | Drug uptake (Heart [5]) [%] | Drug uptake (Muscle tissue [6]) [%] | Drug uptake (Muscle tissue [7]) [%] | Drug uptake (Liver [8]) [%] | Drug uptake (Heart [9]) [%] | Drug uptake (Muscle tissue [10]) [%] | Drug uptake (Muscle tissue [11]) [%] | Drug uptake (Muscle tissue [12]) [%] | Drug uptake (Liver [13]) [%] | Drug uptake (Heart [14]) [%] | Drug uptake (Muscle tissue [15]) [%IDKg/g] | Drug uptake (Kidney) [%IDKg/g] | Drug uptake (Lung [16]) [%IDKg/g] | Drug uptake (Blood [17]) [%IDKg/g] | Drug uptake (Muscle tissue [18]) [%IDKg/g] | Drug uptake (Heart [19]) [%IDKg/g] | further results
1 | O=C(O)CCSCCCCCCCCCCCCCC[18F] | Active | 32.62 | 58.25 | 21.68 | 3.39 | 48.9 | 11.58 | 8.18 | 67.58 | 38.77 | 32.22 | 28.99 | 32.97 | 78.72 | 0.0197 | 0.0947 | 0.0244 | 0.0125 | 0.0181 | 0.2144 | Drug uptake (Lung [20]): 0.0339 %IDKg/g; Drug uptake (Muscle tissue [21]): 0.0443 %IDKg/g; Drug uptake (Bone): 0.2289 %IDKg/g; Drug uptake (Liver [22]): 0.4064 %IDKg/g; Drug uptake (Lung [23]): 0.0998 %IDKg/g; Drug uptake (Blood [24]): 0.051 %IDKg/g; Drug uptake (Brain): 0.02 %IDKg/g; Drug uptake (Liver [25]): 0.6292 %IDKg/g; Drug uptake (Lung [26]): 0.0755 %IDKg/g; Drug uptake (Blood [27]): 0.0392 %IDKg/g
2 | O=C(O)CCCCSCCCCCCCCCCCC[18F] | Active | 31.41 | 59.27 | 22.48 | 3.3 | 39.74 | 18.18 | 10.15 | 63.99 | 44.55 | 38.95 | 16.49 | 44.72 | 70.16 | 0.0599 | 0.1554 | 0.0536 | 0.0271 | 0.0263 | 0.2815 | Drug uptake (Lung [20]): 0.0702 %IDKg/g; Drug uptake (Muscle tissue [21]): 0.0639 %IDKg/g; Drug uptake (Bone): 0.1037 %IDKg/g; Drug uptake (Liver [22]): 0.8492 %IDKg/g; Drug uptake (Lung [23]): 0.1163 %IDKg/g; Drug uptake (Blood [24]): 0.051 %IDKg/g; Drug uptake (Brain): 0.033 %IDKg/g; Drug uptake (Liver [25]): 1.126 %IDKg/g; Drug uptake (Lung [26]): 0.0621 %IDKg/g; Drug uptake (Blood [27]): 0.029 %IDKg/g

From ChEMBL document CHEMBL2177094, “Structure dependence of long-chain [18F]fluorothia fatty acids as myocardial fatty acid oxidation probes” (J Med Chem, 2012)
